Active and inactive are the calls of the source. The rule behind the calls is not given here.
Key:
[1] = Stabilization of KRAS promoter G-quadruplex DNA (unknown origin) assessed as effect on melting temperature at 15 uM by circular dichroism spectroscopic assay; assay type: ADME
Method in brief: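 G-quadruplex at 3 µM, with or without 15 µM compound, in 10 mM Tris-HCl pH 7.2 containing 2 mM KCl; CD recorded every 5 °C from 25 to 95 °C at a heating rate of 1 °C/min.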

HeLa = assay: Cytotoxicity against human HeLa cells assessed as reduction in cell viability after 24 hrs by MTT assay; assay type: functional, cell-based
Method in brief: (§1)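 Cells seeded at 5.0×10^3 per well, exposed to compound for 24 h; MTT (2.5 mg/mL) added for 4 h, formazan dissolved in DMSO, OD read at 570 nm. Triplicate; IC50 from curves of mean OD against concentration.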

Mus musculus [2] = assay: Toxicity in nude BALB/c mouse xenografted with human SiHa cells assessed as signs of pain at 5 to 20 mg/kg, ip administered every other day for 24 days; assay type: organism-based; conditions: in vivo, 576 h
SiHa [3] = assay: Antitumor activity against human SiHa cells xenografted in nude BALB/c mouse assessed as tumor growth inhibition at 5 to 20 mg,kg, ip administered every other day for 24 days; assay type: functional, organism-based; conditions: TDE = time-dependent effect
Method in brief: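 BALB/c nude mice (5 weeks old) given 1×10^7 SiHa cells subcutaneously in right flank; at ~50 mm3 tumor volume, randomized (10 per group) and dosed intraperitoneally every other day for 24 days; controls got equal-volume saline. Caliper volume as 1/2 × length × width2; tumors weighed at end; inhibition rate = (1 − mean treated tumor weight/mean control tumor weight) × 100%.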

[4] = Stabilization of VEGF G-quadruplex DNA in human SiHa cells assessed as effect on VEGF mRNA level at 1.25 to 5 uM fter 6 hrs by RT-PCR method; assay type: ADME, cell-based
Method in brief: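 SiHa cells (2.0×10^5) dosed 6 h; total RNA reverse-transcribed with oligo dT18 primer and M-MLV (42 °C 1 h, 85 °C 5 min); PCR 95 °C 5 min then 30 cycles (95 °C 30 s, 58 °C 30 s, 72 °C 40 s); products checked on agarose gel.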

SiHa [5] = assay: Induction of cell cycle arrest in human SiHa cells assessed as accumulation at G0/G1 phase up to 5 uM after 12 hrs by propidium iodide-staining based FACS analysis (reference value: 61%); assay type: functional
Method in brief: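 SiHa cells treated 12 h, fixed in 70% ethanol at 4 °C overnight, stained with 50 µg/mL PI plus 75 KU/mL RNase A in PBS for 30 min in the dark at room temperature; flow cytometry, 1.6×10^4 events per sample, cell cycle distribution analyzed.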

Mus musculus [6] = assay: In vivo stabilization of c-Myc G-quadruplex DNA in human SiHa cells xenografted in nude BALB/c mouse assessed as decrease in c-Myc expression at 20 mg/kg, ip administered every other day for 24 days by immunohistochemistry; assay type: functional, organism-based
SiHa [7] = assay: Induction of cell cycle arrest in human SiHa cells assessed as upregulation of p15 protein levels after 24 hrs by Western blot analysis; assay type: functional, cell-based
Method in brief: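 SiHa cells (2.0×10^5 per well) treated 24 h, lysed at 4 °C for 30 min, supernatant cleared at 15,000 rpm; protein measured by BCA, 30 µg resolved on 10% SDS-PAGE, transferred to nitrocellulose, blocked in 5% milk/TBS-Tween 1 h, primary antibodies overnight at 4 °C, HRP secondaries 2 h at room temperature.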

[8] = Cytotoxicity against mouse primary mesangial cells assessed as reduction in cell viability after 24 hrs by MTT assay; assay type: cell-based; method in brief: as §1
SiHa [9] = assay: Induction of apoptosis in human SiHa cells after 24 hrs by Annexin V-FITC/propidium iodide-staining based flow cytometric analysis; assay type: functional, cell-based
[10] = Stabilization of PDGFA G-quadruplex DNA in human SiHa cells assessed as effect on PDGFA mRNA level at 1.25 to 5 uM fter 6 hrs by RT-PCR method; assay type: ADME, cell-based
Method in brief: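 SiHa cells (2.0×10^5 per well) treated 6 h; total RNA (2 µg) reverse-transcribed with oligo dT18 and M-MLV at 42 °C for 1 h, 85 °C for 5 min; PCR: 95 °C 5 min, then 30 cycles of 95 °C 30 s, 58 °C 30 s, 72 °C 40 s; products checked on agarose gel.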

BJ = assay: Cytotoxicity against human BJ cells assessed as reduction in cell viability after 24 hrs by MTT assay; assay type: cell-based; method in brief: as §1
Homo sapiens = species on record: Homo sapiens; assay: Stabilization of c-Myc G-quadruplex DNA in human SiHa cells assessed as decrease in c-Myc protein expression at 1.25 to 5 uM after 24 hrs by Western blot method; assay type: cell-based
Method in brief: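 SiHa cells (2.0×10^5) exposed 24 h, lysed at 4 °C; 30 µg protein per lane on 10% SDS-PAGE, transferred to nitrocellulose, milk-blocked, primary antibody overnight at 4 °C, HRP secondary 2 h at room temperature.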

Mus musculus [11] = assay: Toxicity in nude BALB/c mouse xenografted with human SiHa cells assessed as viscera weight reduction at 5 to 20 mg/kg, ip administered every other day for 24 days; assay type: organism-based; conditions: in vivo, 576 h
Method in brief: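 BALB/c nude mice, 5 weeks old, implanted subcutaneously in right flank with 1×10^7 SiHa cells; at ~50 mm3 tumor, 10 per group dosed ip every other day for 24 days, saline control; body weight measured daily, viscera weighed at sacrifice; mean ± SEM, Student's t test versus saline.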

[12] = Binding affinity to 1 uM c-MYC promoter G-quadruplex pu22 DNA (unknown origin) at 1 uM after 1 min by fluorescence spectroscopic analysis
Method in brief: (§2)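 Fluorescence emission spectra of 1 µM compound mixed with 1 µM pre-annealed oligonucleotide (G-quadruplexes folded in 100 mM KCl by heating to 95 °C for 5 min, slow cooling), in Tris-HCl buffer.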

[13] = Binding affinity to 1 uM C-KIT1 promoter G-quadruplex DNA (unknown origin) at 1 uM after 1 min by fluorescence spectroscopic analysis; assay type: ADME; method in brief: as §2

Activity [1]: Not Active
Activity [4]: Not Active
Activity [10]: Not Active
Activity [12]: Active
Activity [13]: Not Active
Compound: CCn1c2ccccc2c2cc(-c3nc(-c4ccc(N5CCN(C)CC5)cc4)c(-c4ccc(N5CCN(C)CC5)cc4)n3-c3ccc(OC)cc3)ccc21
IC50 (HeLa): 2.1 µM
Activity (Mus musculus [2]): Non-Toxic
TGI (SiHa [3]): Tde
Activity (SiHa [5]): 70%
Activity (Mus musculus [6]): Active
Activity (SiHa [7]): Dose-dependent effect
IC50 [8]: 15.6 µM
Activity (SiHa [9]): Dose-dependent effect
IC50 (BJ): 15.9 µM
Activity (Homo sapiens): Active
Activity (Mus musculus [11]): Non-Toxic

From ChEMBL document CHEMBL4033789, “Discovery of a New Four-Leaf Clover-Like Ligand as a Potent c-MYC Transcription Inhibitor Specifically Targeting the Promoter G-Quadruplex” (J Med Chem, 2018)
